Measurements taken from ChEMBL document CHEMBL2434966, “Novel N-4-piperazinyl-ciprofloxacin-chalcone hybrids: synthesis, physicochemical properties, anticancer and topoisomerase I and II inhibitory activity” (Eur J Med Chem, 2013).

Assays:
Assay type in all cases: functional
MDA-MB-468 = assay: Growth inhibition of human MDA-MB-468 cells after 48 hrs by sulforhodamine B assay; details: MDA-MB-468, 48 h
In short: (§1)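 NCI five-dose screen on the full 60-cell-line panel. Cells were given 10-fold dilutions from 10^-4 to 10^-8 M with continuous 48 h exposure, and growth was read by SRB staining. Percent growth was taken from time-zero, control and treated absorbances. GI50, TGI and LC50 were then derived, the GI50 being the concentration that gives a 50% lower net protein increase than control.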

PC-3 [1] = assay: Growth inhibition of human PC3 cells after 48 hrs by sulforhodamine B assay; details: PC-3, 48 h; in short: as §1
UO-31 = assay: Growth inhibition of human UO31 cells after 48 hrs by sulforhodamine B assay; details: UO-31, 48 h
In short: (§2)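 NCI 60-cell panel, five concentrations (10-fold dilutions, 0.01–100 µM), 48 h continuous exposure; SRB protein stain read spectrophotometrically. Percent growth from time-zero, untreated-control and treated absorbances. GI50 is the concentration giving 50% lower net protein increase than control. Values beyond the tested range are reported as more or less than the highest or lowest concentration.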

SN12C [2] = assay: Growth inhibition of human SN12C cells after 48 hrs by sulforhodamine B assay; in short: as §1
TK-10 = assay: Growth inhibition of human TK10 cells after 48 hrs by sulforhodamine B assay; details: TK-10, 48 h; in short: as §2
A498 = assay: Growth inhibition of human A498 cells after 48 hrs by sulforhodamine B assay; details: A498, 48 h
In short: (§3)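 NCI 60-panel five-dose test at 10-fold dilutions, 10^-4 to 10^-8 M, with 48 h continuous exposure and SRB protein read-out. Percent growth derived from time-zero, untreated-control and treated absorbances. GI50 is the concentration where [(Ti-Tz)/(C-Tz)]×100 = 50. TGI is taken at Ti = Tz. LC50 is taken at [(Ti-Tz)/Tz]×100 = -50.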

[3] = Growth inhibition of human NCI-ADR-RES cells after 48 hrs by sulforhodamine B assay; in short: as §1
IGROV-1 = assay: Growth inhibition of human IGROV1 cells after 48 hrs by sulforhodamine B assay; details: IGROV-1, 48 h; in short: as §3
MDA-MB-435 [4] = assay: Growth inhibition of human MDA-MB-435 cells after 48 hrs by sulforhodamine B assay; details: MDA-MB-435, 48 h; in short: as §1
SW-620 = assay: Growth inhibition of human SW620 cells after 48 hrs by sulforhodamine B assay; details: SW-620, 48 h; in short: as §2
COLO 205 = assay: Growth inhibition of human COLO205 cells after 48 hrs by sulforhodamine B assay; details: COLO 205, 48 h; in short: as §3
RPMI-8226 = assay: Growth inhibition of human RPMI8226 cells after 48 hrs by sulforhodamine B assay; details: RPMI-8226, 48 h; in short: as §1
CCRF-CEM = assay: Growth inhibition of human CCRF-CEM cells after 48 hrs by sulforhodamine B assay; in short: as §3
[5] = Growth inhibition of human Hs 578T cells assessed as cell growth at 10^-5 M after 48 hrs by sulforhodamine B assay; details: read-out: Activity
In short: (§4)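 NCI 60-cell-line primary screen. Single concentration of 10^-5 M, 48 h incubation. End point by sulforhodamine B protein staining read spectrophotometrically. Reported as percent growth of treated cells relative to untreated control cells.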

PC-3 [6] = assay: Growth inhibition of human PC3 cells assessed as cell growth at 10^-5 M after 48 hrs by sulforhodamine B assay; details: PC-3, 48 h, read-out: Activity
In short: (§5)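 NCI 60-cell-line primary one-dose screen. Cells were exposed to a single 10^-5 M concentration for 48 h. The end point was sulforhodamine B protein staining, read spectrophotometrically. Results are reported as percent growth of treated cells relative to untreated control cells.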

SN12C [7] = assay: Growth inhibition of human SN12C cells assessed as cell growth at 10^-5 M after 48 hrs by sulforhodamine B assay; details: read-out: Activity; in short: as §5
SK-OV-3 = assay: Growth inhibition of human SKOV3 cells assessed as cell growth at 10^-5 M after 48 hrs by sulforhodamine B assay; details: SK-OV-3, 48 h, read-out: Activity; in short: as §5
UACC-257 = assay: Growth inhibition of human UACC257 cells assessed as cell growth at 10^-5 M after 48 hrs by sulforhodamine B assay; details: UACC-257, 48 h, read-out: Activity
In short: (§6)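 NCI primary one-dose screen: single concentration of 10^-5 M added to culture, 48 h incubation, SRB protein-dye endpoint. Percent growth of treated cells measured spectrophotometrically against untreated controls.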

MDA-MB-435 [8] = assay: Growth inhibition of human MDA-MB-435 cells assessed as cell growth at 10^-5 M after 48 hrs by sulforhodamine B assay; details: MDA-MB-435, 48 h, read-out: Activity; in short: as §5
U-251 = assay: Growth inhibition of human U251 cells assessed as cell growth at 10^-5 M after 48 hrs by sulforhodamine B assay; details: U-251, 48 h, read-out: Activity; in short: as §6
SF-539 = assay: Growth inhibition of human SF539 cells assessed as cell growth at 10^-5 M after 48 hrs by sulforhodamine B assay; details: SF-539, 48 h, read-out: Activity; in short: as §5
SF-295 = assay: Growth inhibition of human SF295 cells assessed as cell growth at 10^-5 M after 48 hrs by sulforhodamine B assay; details: SF-295, 48 h, read-out: Activity; in short: as §5
HT-29 = assay: Growth inhibition of human HT-29 cells assessed as cell growth at 10^-5 M after 48 hrs by sulforhodamine B assay; details: HT-29, 48 h, read-out: Activity; in short: as §4
HCT-116 = assay: Growth inhibition of human HCT116 cells assessed as cell growth at 10^-5 M after 48 hrs by sulforhodamine B assay; details: HCT-116, 48 h, read-out: Activity; in short: as §4
NCI-H226 = assay: Growth inhibition of human NCI-H226 cells assessed as cell growth at 10^-5 M after 48 hrs by sulforhodamine B assay; details: NCI-H226, 48 h, read-out: Activity; in short: as §5
K562 = assay: Growth inhibition of human K562 cells assessed as cell growth at 10^-5 M after 48 hrs by sulforhodamine B assay; details: K562, 48 h, read-out: Activity; in short: as §4
[9] = read-out: LC50 (the source's name)

COc1cc(/C=C/C(=O)c2ccc(NC(=O)CN3CCN(c4cc5c(cc4F)c(=O)c(C(=O)O)cn5C4CC4)CC3)cc2)cc(OC)c1OC
GI50 (MDA-MB-468): 330 nM
LC50 (concentration killing 50% of starting cells) (MDA-MB-468): 40700 nM
TGI (MDA-MB-468): 1780 nM
GI50 (PC-3 [1]): 560 nM
LC50 (PC-3 [1]): > 100000 nM
TGI (PC-3 [1]): > 100000 nM
GI50 (UO-31): 1170 nM
LC50 (concentration killing 50% of cells) (UO-31): > 100000 nM
TGI (UO-31): 6800 nM
GI50 (SN12C [2]): 530 nM
LC50 (lethal concentration, 50% net cell kill) (SN12C [2]): > 100000 nM
TGI (SN12C [2]): 12200 nM
GI50 (TK-10): 1290 nM
TGI (TK-10): 16500 nM
CC50 (TK-10; [9]): > 100000 nM
GI50 (A498): 360 nM
LC50 (concentration killing 50% of starting cells) (A498): 5470 nM
TGI (A498): 1800 nM
GI50 [3]: 57600 nM
TGI [3]: > 100000 nM
CC50 [3, 9]: > 100000 nM
GI50 (IGROV-1): 400 nM
LC50 (concentration giving 50% net cell kill) (IGROV-1): 8430 nM
TGI (IGROV-1): 1720 nM
GI50 (MDA-MB-435 [4]): 300 nM
LC50 (MDA-MB-435 [4]): > 100000 nM
TGI (MDA-MB-435 [4]): 1700 nM
GI50 (SW-620): 420 nM
TGI (SW-620): 3200 nM
CC50 (SW-620; [9]): > 100000 nM
GI50 (COLO 205): 1620 nM
LC50 (lethal concentration, 50% net cell kill) (COLO 205): > 100000 nM
TGI (COLO 205): 15400 nM
GI50 (RPMI-8226): 290 nM
TGI (RPMI-8226): 770 nM
CC50 (RPMI-8226; [9]): > 100000 nM
GI50 (CCRF-CEM): 320 nM
LC50 (concentration giving 50% net cell kill) (CCRF-CEM): > 100000 nM
growth at 10 µM [5]: 76.8%
growth at 10 µM (PC-3 [6]): 21.5%
growth at 10 µM (SN12C [7]): 10.3%
growth at 10 µM (SK-OV-3): 33.3%
growth at 10 µM (UACC-257): 30.8%
growth at 10 µM (MDA-MB-435 [8]): -1.52%
growth at 10 µM (U-251): -55.8%
growth at 10 µM (SF-539): -15.8%
growth at 10 µM (SF-295): -27.2%
growth at 10 µM (HT-29): -3.37%
growth at 10 µM (HCT-116): -88.2%
growth at 10 µM (NCI-H226): -9.81%
growth at 10 µM (K562): 1.66%
